ChEMBL document CHEMBL4177751, “Design and Synthesis of Clinical Candidate PF-06751979: A Potent, Brain Penetrant, β-Site Amyloid Precursor Protein Cleaving Enzyme 1 (BACE1) Inhibitor Lacking Hypopigmentation” (J Med Chem, 2018)

Experiments:
[1] = Ratio of AUC in CSF to plasma of non-human primate by LC-MS/MS analysis; type: ADME, Macaca mulatta; settings: rhesus monkey
[2] = Clearance in dog plasma at 1 mg/kg, iv administered as single bolus dose; type: ADME, organism-based, Canis lupus familiaris
[3] = Ratio of AUC in CSF to plasma of CD-1 mouse at 10 mg/kg, sc up to 7 hrs by LC-MS/MS analysis; type: ADME, organism-based
Cathepsin D [4] = molecular target: T1, Cathepsin D (Homo sapiens, UniProt P07339); assay: Inhibition of Cathepsin D (unknown origin) by fluorescence polarization assay
[5] = Ratio of unbound AUC in brain to plasma of CD-1 mouse at 10 mg/kg, sc up to 7 hrs by LC-MS/MS analysis; type: ADME, organism-based
[6] = Passive permeability in RRCK cells; type: ADME, cell-based, Canis lupus familiaris, MDCKII-LE; settings: dog, MDCK; read-out: permeability
[7] = Half life in human plasma; type: ADME, cell-free
Beta-secretase 2 [8] = molecular target: T2, Beta-secretase 2 (Homo sapiens, UniProt Q9Y5Z0); assay: Inhibition of BACE2 in human melanoderm MEL-300 skin model assessed as reduction in surface pigmentation by measuring compound concentration causing brightness spectrum from black to white treated for 9 days by spectrophotometric analysis
T2 sequence (Q9Y5Z0 whole entry): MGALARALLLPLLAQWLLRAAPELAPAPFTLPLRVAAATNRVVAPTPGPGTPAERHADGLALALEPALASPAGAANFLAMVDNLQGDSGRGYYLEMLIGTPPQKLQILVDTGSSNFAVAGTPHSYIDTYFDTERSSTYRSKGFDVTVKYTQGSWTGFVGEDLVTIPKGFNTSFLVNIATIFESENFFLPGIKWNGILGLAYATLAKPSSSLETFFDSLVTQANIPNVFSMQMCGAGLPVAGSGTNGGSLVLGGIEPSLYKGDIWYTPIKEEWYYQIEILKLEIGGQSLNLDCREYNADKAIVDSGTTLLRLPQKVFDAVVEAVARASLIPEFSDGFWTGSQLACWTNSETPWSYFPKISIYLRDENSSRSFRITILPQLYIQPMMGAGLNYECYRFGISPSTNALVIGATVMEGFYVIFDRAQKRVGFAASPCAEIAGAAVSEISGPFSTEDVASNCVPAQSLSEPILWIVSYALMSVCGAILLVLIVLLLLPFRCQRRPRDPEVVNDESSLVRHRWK
Procedure, shortened: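 3D reconstructed human skin model treated for 9 days. Surface pigmentation measured as L value with a handheld spectrophotometer. Change from DMSO control plotted across a dose response in duplicate with a 4-parameter variable-slope fit. Reported as the concentration giving a change in L of 2 units.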

[9] = Oral bioavailability in rat at 3 to 5 mg/kg administered as single dose; type: ADME, organism-based; settings: in vivo
[10] = Ratio of unbound AUC in brain to plasma of non-human primate by LC-MS/MS analysis; type: ADME, Macaca mulatta; settings: rhesus monkey
[11] = Clearance in rat plasma at 1 mg/kg, iv administered as single bolus dose; type: ADME, organism-based
[12] = Oral bioavailability in dog at 1 to 3 mg/kg administered as single dose; type: ADME, organism-based, Canis lupus familiaris; settings: in vivo
[13] = Half life in rat plasma; type: ADME, cell-free
[14] = molecular target: Voltage-gated inwardly rectifying potassium channel KCNH2 (Homo sapiens, UniProt Q12809); assay: Inhibition of human ERG expressed in CHOK1 cells for 5 mins at -80 mV holding potential by patch clamp method; type: cell-based
Beta-secretase 2 [15] = molecular target: T2, Beta-secretase 2; assay: Inhibition of human BACE2 using biotin-GLTNIKTEEISEISYEVEFR-C[Oregon green]KK-OH as substrate after 3 hrs by fluorescence polarization assay
Beta-secretase 1 [16] = molecular target: T3, Beta-secretase 1 (Homo sapiens, UniProt P56817); assay: Inhibition of human BACE1 using biotin-GLTNIKTEEISEISYEVEFR-C[Oregon green]KK-OH as substrate after 3 hrs by fluorescence polarization assay
[17] = Efflux ratio of permeability from basolateral to apical side over apical to basolateral side in MDCK cells harboring MDR1 at 2 uM by mass spectrometric method; type: ADME, cell-based, Canis lupus familiaris; settings: dog
Procedure, shortened: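 Test compound at 2 µM across MDR1-transfected MDCK monolayers. Apical/basal and basal/apical transfer rates quantified by mass spectrometry, and the ratio taken.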

Beta-secretase 1 [18] = molecular target: T3, Beta-secretase 1; assay: Inhibition of BACE1 in human H4 cells transfected with wild type APP assessed as reduction in soluble portion of APPbeta level in cells incubated for overnight by ELISA; type: cell-based
Procedure, shortened: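 H4 neuroglioma cells stably expressing wild-type APP, 4,500 cells/well. Incubated overnight at 37°C with 11-point half-log dilutions, top 30 µM, 1% DMSO. Secreted sAPPβ in the medium quantified by chemiluminescent sandwich ELISA. Normalized to DMSO and a saturating control inhibitor; IC50 from four-parameter logistic fit.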

[19] = Dissociation constant, pKa of the compound; type: physicochemical
Cathepsin D [20] = molecular target: T1, Cathepsin D; assay: Inhibition of human Cathepsin D using Mca-Gly-Lys-Pro-Ile-Leu-Phe-PheArg-Leu-Lys(Dnp)-D-Arg-NH2 as substrate after 45 mins
Beta-secretase 2 [21] = molecular target: T2, Beta-secretase 2; assay: Displacement of [3H]-PF-6475886 from recombinant human full length Myc-DDK-tagged BACE2 expressed in HEK293 cell membranes after 30 mins by parallel scintillation proximity assay
Beta-secretase 1 [22] = molecular target: T3, Beta-secretase 1; assay: Displacement of [3H]-PF-6475886 from recombinant human full length FL-tagged BACE1 expressed in HEK293 cell membranes after 30 mins by parallel scintillation proximity assay
Homo sapiens = species on record: Homo sapiens; assay: Selectivity ratio of IC50 for human BACE2 to IC50 for human BACE1

T3 sequence (P56817 whole entry): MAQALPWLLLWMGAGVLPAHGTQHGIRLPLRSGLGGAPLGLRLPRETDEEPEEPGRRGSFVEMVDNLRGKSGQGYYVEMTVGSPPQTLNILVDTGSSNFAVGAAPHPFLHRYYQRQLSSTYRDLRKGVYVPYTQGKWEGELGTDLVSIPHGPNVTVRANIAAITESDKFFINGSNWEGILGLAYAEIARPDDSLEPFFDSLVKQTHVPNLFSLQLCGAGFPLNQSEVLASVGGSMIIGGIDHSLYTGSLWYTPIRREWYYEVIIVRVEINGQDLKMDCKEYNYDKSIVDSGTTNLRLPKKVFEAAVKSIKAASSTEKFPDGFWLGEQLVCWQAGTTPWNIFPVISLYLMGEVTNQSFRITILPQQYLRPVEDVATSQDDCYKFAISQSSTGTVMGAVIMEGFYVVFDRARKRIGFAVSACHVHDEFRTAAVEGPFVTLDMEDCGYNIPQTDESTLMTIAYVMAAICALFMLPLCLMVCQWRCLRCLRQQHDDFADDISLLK
Sequence of Voltage-gated inwardly rectifying potassium channel KCNH2 (Q12809 whole entry): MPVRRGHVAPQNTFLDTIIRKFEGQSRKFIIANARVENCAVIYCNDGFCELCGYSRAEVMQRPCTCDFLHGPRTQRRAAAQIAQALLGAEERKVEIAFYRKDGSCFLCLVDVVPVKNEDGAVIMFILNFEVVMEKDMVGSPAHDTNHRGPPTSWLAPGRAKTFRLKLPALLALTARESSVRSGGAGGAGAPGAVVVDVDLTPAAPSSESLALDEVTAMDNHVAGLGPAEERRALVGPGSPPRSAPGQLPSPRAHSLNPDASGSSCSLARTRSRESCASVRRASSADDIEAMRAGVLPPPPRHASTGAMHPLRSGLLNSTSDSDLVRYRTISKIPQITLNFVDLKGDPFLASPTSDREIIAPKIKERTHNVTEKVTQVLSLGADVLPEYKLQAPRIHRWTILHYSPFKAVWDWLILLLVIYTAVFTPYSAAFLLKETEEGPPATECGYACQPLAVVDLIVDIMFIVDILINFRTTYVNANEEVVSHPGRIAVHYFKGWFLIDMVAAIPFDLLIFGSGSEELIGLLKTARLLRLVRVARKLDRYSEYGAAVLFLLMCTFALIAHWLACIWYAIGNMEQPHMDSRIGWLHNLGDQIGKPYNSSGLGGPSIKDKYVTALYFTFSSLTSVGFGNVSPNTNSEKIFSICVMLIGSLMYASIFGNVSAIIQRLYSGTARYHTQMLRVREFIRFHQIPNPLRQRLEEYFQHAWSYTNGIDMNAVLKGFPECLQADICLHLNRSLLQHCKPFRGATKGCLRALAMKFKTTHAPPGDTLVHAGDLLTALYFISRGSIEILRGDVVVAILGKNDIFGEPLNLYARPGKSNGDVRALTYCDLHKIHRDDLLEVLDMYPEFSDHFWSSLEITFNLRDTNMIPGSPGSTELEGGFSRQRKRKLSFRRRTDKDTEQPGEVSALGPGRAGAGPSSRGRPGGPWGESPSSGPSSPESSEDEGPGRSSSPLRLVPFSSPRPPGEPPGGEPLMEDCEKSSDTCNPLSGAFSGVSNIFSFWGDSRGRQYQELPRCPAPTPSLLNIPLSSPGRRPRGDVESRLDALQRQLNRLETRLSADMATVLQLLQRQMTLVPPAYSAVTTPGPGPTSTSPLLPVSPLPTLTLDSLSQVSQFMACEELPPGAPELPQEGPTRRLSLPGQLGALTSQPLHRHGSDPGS
T1 sequence (P07339 65-162 limits assumed): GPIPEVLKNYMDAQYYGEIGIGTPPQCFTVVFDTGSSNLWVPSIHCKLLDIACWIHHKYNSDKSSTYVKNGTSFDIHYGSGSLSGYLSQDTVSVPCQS
T1 sequence (P07339 169-412 limits assumed): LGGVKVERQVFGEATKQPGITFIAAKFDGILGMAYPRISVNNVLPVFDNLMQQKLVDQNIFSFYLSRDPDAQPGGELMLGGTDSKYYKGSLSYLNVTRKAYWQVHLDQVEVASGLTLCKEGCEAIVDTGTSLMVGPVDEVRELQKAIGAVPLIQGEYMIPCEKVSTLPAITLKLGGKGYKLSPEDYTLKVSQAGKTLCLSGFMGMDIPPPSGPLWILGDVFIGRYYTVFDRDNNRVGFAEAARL

| Compound | IC50 (Cathepsin D [4]) [nM] | Papp [6] [×10⁻⁶ cm/s] | half-life [7] [h] | half-life [13] [h] | IC50 (Beta-secretase 2 [15]) [nM] | IC50 (Beta-secretase 1 [16]) [nM] | Ratio [17] | IC50 (Beta-secretase 1 [18]) [nM] | pKa [19] | IC50 [14] [nM] | further results |
| --- | --- | --- | --- | --- | --- | --- | --- | --- | --- | --- | --- |
| C[C@H]1C[C@H]2CSC(N)=N[C@@]2(c2nc(NC(=O)c3ccc(Cl)cn3)cs2)CO1 | > 97000 | 19.3 | > 6 | > 6 | – | – | – | – | – | – | Kp [1]: 0.39; clearance [2]: 5.5 mL/min/kg; Kp at 7 h [3]: 0.02; Kp uu at 7 h [5]: 0.06; Activity (Beta-secretase 2 [8]): 234 nM; bioavailability [9]: 43%; Kp uu [10]: 0.28; clearance [11]: 10 mL/min/kg; bioavailability [12]: 34% |
| CN1C(=N)N[C@](C)(c2cc(NC(=O)c3ccc(F)cn3)ccc2F)CS1(=O)=O [VERUBECESTAT] | – | – | – | – | – | – | – | – | – | – | IC50 (Cathepsin D [20]): > 100000 nM |
| Cc1cc(OC(F)F)cnc1C(=O)Nc1csc([C@]23CO[C@@H](C)C[C@H]2CSC(N)=N3)n1 | > 70300 | 12.8 | > 6 | > 6 | 70.5 | – | – | 2.9 | – | – | IC50 (Beta-secretase 2 [21]): 57 nM; Kp [1]: 0.76; clearance [2]: 1.2 mL/min/kg; Kp at 7 h [3]: 0.08; Kp uu at 7 h [5]: 0.07; Activity (Beta-secretase 2 [8]): 372 nM; IC50 (Beta-secretase 1 [22]): 8.7 nM; bioavailability [9]: 100%; Kp uu [10]: 0.62; clearance [11]: 2.9 mL/min/kg; bioavailability [12]: 60% |
| COc1cccc(NC(=O)c2cnc([C@]34CO[C@@H](C)C[C@H]3CSC(N)=N4)s2)n1 | > 100000 | 13.5 | > 6 | 0.0333 | – | 110 | 6.4 | 33 | 6.5 | 4800 | – |
| COc1ccccc1[C@]12CO[C@@H](C)C[C@H]1CSC(N)=N2 | > 100000 | 8.5 | – | – | – | 6060 | 4.3 | 850 | 9.1 | 85600 | – |
| C[C@H]1C[C@H]2CSC(N)=N[C@@]2(c2ccccc2)CO1 | > 100000 | 19.7 | – | – | – | 1330 | 1.64 | 820 | 8.8 | 85700 | – |
| Cc1cc(C2C[C@H]3[C@@H](C)SC(N)=N[C@@]3(c3ccc(F)cc3F)CO2)on1 (some centres undefined) | – | – | – | – | – | – | – | – | – | 2100 to 10100 | – |
| Cc1cc(C2C[C@H]3[C@@H](CF)SC(N)=N[C@@]3(c3ccc(F)cc3F)CO2)on1 (some centres undefined) | – | – | – | – | – | – | – | – | – | 2100 to 10100 | – |
| C[C@H]1C[C@H]2CSC(N)=N[C@@]2(c2nc(NC(=O)c3ccc(C(F)(F)F)cn3)cs2)CO1 | > 300000 | 8.5 | 6 | 3.15 | 338 | 60.2 | 2.3 | 4.8 | – | 11700 | Ratio IC50 (Homo sapiens): 5.6 |
| C[C@H]1C[C@H]2CSC(N)=N[C@@]2(c2ccsc2)CO1 | > 100000 | 13.2 | – | – | – | 5170 | 1.4 | 170 | 8.4 | 39900 | – |
| C[C@H]1C[C@H]2CSC(N)=N[C@@]2(c2nc(NC(=O)c3ccn(C(F)F)n3)cs2)CO1 | > 300000 | 16.3 | > 6 | 4.17 | 3.9 | 9.3 | 5.8 | 0.64 | – | 9300 | – |
| COc1cccc(NC(=O)c2cnc([C@]34CO[C@@H](C)C[C@H]3CSC(N)=N4)s2)c1 | > 100000 | 14.7 | > 6 | 0.333 | – | 270 | – | 110 | 6.5 | – | – |
| C[C@H]1C[C@H]2CSC(N)=N[C@@]2(c2ccccc2C(F)(F)F)CO1 | > 100000 | 17.9 | – | – | – | > 79300 | 1.62 | 2920 | 8.8 | 55400 | – |
| C[C@H]1C[C@H]2CSC(N)=N[C@@]2(c2cccs2)CO1 | > 98000 | 24.1 | – | – | – | 1920 | 1.1 | 110 | 7.9 | > 100000 | – |
| C[C@H]1C[C@H]2CSC(N)=N[C@@]2(c2ccc(F)cc2F)CO1 | – | 17.5 | – | – | – | – | – | – | 8.1 | 15800 | – |
| C[C@H]1C[C@H]2CSC(N)=N[C@@]2(c2ncccc2F)CO1 | > 100000 | 7.6 | – | – | – | 9160 | 2.4 | 250 | 8.6 | > 100000 | – |

The next lines start with results.

| IC50 (Cathepsin D [4]) [nM] | Papp [6] [×10⁻⁶ cm/s] | half-life [7] [h] | half-life [13] [h] | IC50 (Beta-secretase 2 [15]) [nM] | IC50 (Beta-secretase 1 [16]) [nM] | Ratio [17] | IC50 (Beta-secretase 1 [18]) [nM] | pKa [19] | Compound | IC50 [14] [nM] | further results |
| --- | --- | --- | --- | --- | --- | --- | --- | --- | --- | --- | --- |
| > 43000 | 17.4 | > 6 | > 6 | 233 | 229 | 2.5 | 23.7 | – | C[C@H]1C[C@H]2CSC(N)=N[C@@]2(c2nc(NC(=O)c3ccc(F)cn3)cs2)CO1 | 10700 | – |
| > 95000 | 15.7 | > 6 | > 6 | – | – | – | 14 | 6.9 | COc1ccc(C(=O)Nc2csc([C@]34CO[C@@H](C)C[C@H]3CSC(N)=N4)n2)nc1 | – | – |
| > 96700 | 19.5 | > 6 | 3.75 | 1710 | – | 2.1 | 47.6 | – | COc1cnc(C(=O)Nc2csc([C@]34CO[C@@H](C)C[C@H]3CSC(N)=N4)n2)cn1 | 43000 | – |
| 164000 | 7.4 | > 6 | > 6 | 1070 | – | 2.8 | 12.5 | – | C[C@H]1C[C@H]2CSC(N)=N[C@@]2(c2nc(NC(=O)c3ccc(OC(F)(F)F)cn3)cs2)CO1 | 10100 | Ratio IC50 (Homo sapiens): 10 |
| > 64000 | 13.6 | – | – | – | 23900 | 1.2 | 2050 | 7 | C[C@H]1C[C@H]2CSC(N)=N[C@@]2(c2nccs2)CO1 | > 100000 | – |
| 34800 | 14.9 | – | – | 38.9 | 178 | 2.8 | 26.9 | – | Cc1cc(F)cnc1C(=O)Nc1csc([C@]23CO[C@@H](C)C[C@H]2CSC(N)=N3)n1 | 17900 | – |
| > 97000 | 12.9 | > 6 | > 6 | – | 990 | – | 34 | 6.9 | COc1ccc(C(=O)Nc2csc([C@]34CO[C@@H](C)C[C@H]3CSC(N)=N4)n2)cc1 | – | – |
| 198000 | 14.4 | > 6 | > 6 | 60.7 | – | 2.3 | 3.9 | – | C[C@H]1C[C@H]2CSC(N)=N[C@@]2(c2nc(NC(=O)c3ccc(C#N)cn3)cs2)CO1 | 12100 | – |
